For data set [1], the system named is P-388 murine lymphocytic leukemia cells. Particulars: cited from earlier work.
Data set [2] relates to KB cells. The conditions noted are these: cited from earlier work.
Data set [3] concerns caspase-3. In words: Caspase-3 activation by Western blot. The class given is cell-based, human. The conditions noted are these: 24 h incubation; 1, 5 and 10 μM; cleaved caspase-3 Western blot. For orientation: In western blotting, separated proteins are transferred to a membrane and probed.
Data set [4] concerns the target topo IIα (Homo sapiens, UniProt P11388). As to the kind of experiment: Topoisomerase II assay. The class given is biochemical. Particulars: 100 μM.
The subject of data set [5] is CCD-112CoN normal human colon cells. As to the kind of experiment: Cytotoxicity against CCD-112CoN cells. The class given is cell-based. The essentials: (§1)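 Cell growth-inhibition screen with paclitaxel as positive control. Each measurement was run in triplicate, and each value is representative of two independent experiments. IC50 was calculated by nonlinear regression.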

For data set [6], the system named is HT-29 cells implanted in immunodeficient NCr nu/nu mice. In words: In vivo hollow fiber assay. The essentials: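 Eight- to nine-week-old mice carrying HT-29 cells in hollow fibers received ip doses once daily on days 3–6 after implantation. Vehicle was diluted with water to 13% DMSO and 25% Cremophor; paclitaxel 5 mg/kg was the positive control. Body weight was recorded daily. Fibers were retrieved on day 7 for modified MTT. Net growth (day 7 − day 0 absorbance) was expressed relative to vehicle; n = 6 control, 3 per treatment.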

Data set [7] concerns HT-29 human colon cancer cells. In words: Cytotoxicity against HT-29 cells. It is filed as cell-based. The essentials:
as §1

In data set [8] the test system is SKW-3 chronic lymphoid leukemia cells. The conditions noted are these: cited from earlier work.
Data set [9] concerns MCF-7S human breast carcinoma. Particulars: read-out: IC50, MCF-7S cell growth; cited from earlier work.
For data set [10], the system named is KB human epidermoid carcinoma. The conditions noted are these: read-out: IC50, KB cell growth; cited from earlier work.
Data set [11] deals with several human cancer cell lines. Particulars: cited from earlier work.
Data set [12] concerns a broad spectrum of normal and tumor cell lines. Particulars: cited from earlier work.
The subject of data set [13] is topoisomerase. The conditions noted are these: cited from earlier work.
Data set [14] deals with HT-29 human colon cancer cell. The conditions noted are these: 8-day treatment; cited from earlier work.
The conditions of data set [15]: cited from earlier work.

≈ marks a conversion by molar mass, not a printed value. Entries after “also recorded” stand apart in the source; their conditions may differ.

Sequence of topo IIα (P11388 whole entry): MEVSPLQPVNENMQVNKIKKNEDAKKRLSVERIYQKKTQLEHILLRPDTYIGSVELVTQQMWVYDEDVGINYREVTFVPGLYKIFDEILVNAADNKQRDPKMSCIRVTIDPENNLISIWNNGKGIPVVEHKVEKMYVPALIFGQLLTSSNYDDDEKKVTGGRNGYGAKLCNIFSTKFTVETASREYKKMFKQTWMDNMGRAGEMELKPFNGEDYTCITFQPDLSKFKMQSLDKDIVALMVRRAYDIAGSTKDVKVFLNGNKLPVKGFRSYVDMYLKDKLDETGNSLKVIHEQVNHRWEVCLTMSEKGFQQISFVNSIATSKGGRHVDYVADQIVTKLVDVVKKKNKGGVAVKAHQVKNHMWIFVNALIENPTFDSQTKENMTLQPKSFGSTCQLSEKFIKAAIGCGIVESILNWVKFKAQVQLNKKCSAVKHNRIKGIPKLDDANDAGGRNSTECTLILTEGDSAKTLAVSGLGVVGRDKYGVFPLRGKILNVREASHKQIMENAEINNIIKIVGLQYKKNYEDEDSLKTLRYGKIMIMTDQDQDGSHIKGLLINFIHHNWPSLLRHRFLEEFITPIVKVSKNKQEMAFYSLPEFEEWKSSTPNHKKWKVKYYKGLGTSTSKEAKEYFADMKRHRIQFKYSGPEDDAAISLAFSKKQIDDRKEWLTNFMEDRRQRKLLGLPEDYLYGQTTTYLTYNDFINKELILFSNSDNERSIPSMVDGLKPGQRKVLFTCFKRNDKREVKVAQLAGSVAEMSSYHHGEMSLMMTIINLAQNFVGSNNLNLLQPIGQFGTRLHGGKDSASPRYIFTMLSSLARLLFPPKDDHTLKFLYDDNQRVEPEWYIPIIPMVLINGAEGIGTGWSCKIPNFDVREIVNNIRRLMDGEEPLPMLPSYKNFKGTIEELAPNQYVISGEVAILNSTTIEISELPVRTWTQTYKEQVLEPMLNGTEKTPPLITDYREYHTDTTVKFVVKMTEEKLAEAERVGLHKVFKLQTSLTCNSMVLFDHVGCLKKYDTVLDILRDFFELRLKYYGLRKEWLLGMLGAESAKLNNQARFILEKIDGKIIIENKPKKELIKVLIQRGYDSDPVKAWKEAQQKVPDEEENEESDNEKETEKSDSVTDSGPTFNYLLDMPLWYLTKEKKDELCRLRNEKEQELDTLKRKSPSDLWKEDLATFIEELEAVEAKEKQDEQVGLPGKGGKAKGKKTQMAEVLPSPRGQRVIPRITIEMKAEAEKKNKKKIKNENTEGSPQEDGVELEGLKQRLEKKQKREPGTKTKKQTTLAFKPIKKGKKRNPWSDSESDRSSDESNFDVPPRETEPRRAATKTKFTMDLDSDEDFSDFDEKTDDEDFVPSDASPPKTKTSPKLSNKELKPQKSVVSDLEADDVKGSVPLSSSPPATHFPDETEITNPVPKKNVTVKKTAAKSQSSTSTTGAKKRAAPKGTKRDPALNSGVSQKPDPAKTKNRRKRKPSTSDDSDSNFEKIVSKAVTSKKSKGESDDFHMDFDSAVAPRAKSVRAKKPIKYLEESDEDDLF

Regarding `COc1cc2c(O[C@@H]3OC[C@H](O)[C@H](O)[C@H]3O)c3c(c(-c4ccc5c(c4)OCO5)c2cc1OC)C(=O)OC3` [Acutissimalignan A], in data set [1], the “IC50 toward P-388 cells” value was 0.02 µg/mL (≈ 0.039 µM).

Consider `COc1cc2c(OC3OCC(OC)C(OC)C3O)c3c(c(-c4ccc5c(c4)OCO5)c2cc1OC)C(=O)OC3` (centres unmarked) [Cleistanthin A], for which the “GI50 toward KB cells” value in data set [2] is listed as 5.6 nM.

`COc1cc2c(O[C@@H]3OC[C@H](OC(C)=O)[C@H](OC(C)=O)[C@H]3O)c3c(c(-c4ccc5c(c4)OCO5)c2cc1OC)C(=O)OC3` [Compound 1, 7-O-[(3,4-di-O-acetyl)-α-L-arabinopyranosyl]-4,5-dimethoxy-3′,4′-methylenedioxy-2,7′-cycloligna-7,7′-dieno-9,9′-lactone]: the “caspase-3 activation in HT-29 cells” value in data set [3] is listed as “induced activation of caspase-3”. Also, the “topo IIα inhibition (in words)” value in data set [4] is “did not inhibit DNA topoisomerase IIα activity”. The “cytotoxicity toward CCD-112CoN human normal colon cells (in words)” value in data set [5] was “noncytotoxic”. Further, in data set [6] (5.0-20.0 mg/kg ip once daily for 4 days, NCr nu/nu mice), the “toxicity in treated mice” value is reported as “No gross toxicity was observed; also recorded: no signs of toxicity”. The “relative HT-29 cell growth in hollow fibers” value in [6] (10.0, 15.0 or 20.0 mg/kg ip once daily for 4 days, compared with 5 mg/kg ip, NCr nu/nu mice) is listed as “statistically significantly different”. For the same compound, the “activity in in vivo hollow fiber assay” value in data set [6] (HT-29 cells implanted in NCr nu/nu mice) is “showed activity”.

In the case of `COc1cc2c(O[C@@H]3OC[C@H](O)[C@H](O)[C@H]3O)c3c(c(-c4ccc5c(c4)OCO5)c2cc1OC)C(=O)OC3` [Compound 4, phyllanthusmin C], the “cytotoxicity toward CCD-112CoN human normal colon cells (in words)” value in data set [5] is listed as “noncytotoxic”.

On to `COc1cc2c(O[C@@H]3O[C@H](CO)[C@@H](O)[C@H](O)[C@H]3O)c3c(c(-c4ccc5c(c4)OCO5)c2cc1OC)C(=O)OC3` [Compound 5, cleistanthin B], for which the “cytotoxicity against HT-29 human colon cancer cells (in words)” value in data set [7] was “inactive”.

Turning to `COc1cc2cc3c(c(-c4ccc5c(c4)OCO5)c2cc1OC)C(=O)CO3` [Justicidin B], the “cytotoxicity toward SKW-3 cells (in words)” value in [8] is “cytotoxic”.

With `COc1cc2c(O[C@@H]3O[C@H](C)[C@@H](O)[C@H](O)[C@H]3O)c3c(c(-c4ccc5c(c4)OCO5)c2cc1OC)C(=O)OC3` [Patentiflorin A], the IC50 – broadly, the concentration that inhibits the measured activity by half – in data set [9] was 3 nM; in data set [10], 4 nM.

As for `COc1ccc(-c2c3c(c(OC)c4cc5c(cc24)OCO5)COC3=O)cc1OC` [chinensinaphthol methyl ether], in data set [11], the “cytotoxicity (in words)” value was “did not show such activity”.

Turning to `COc1cc2c(O[C@@H]3O[C@H](CO)[C@@H](O)[C@H](O)[C@H]3O)c3c(c(-c4ccc5c(c4)OCO5)c2cc1OC)C(=O)OC3` [cleistanthin B], in data set [12], the “selectivity of cytotoxicity, tumor versus normal cell lines (in words)” value is “showed cytotoxicity toward human tumor cells selectively”.

Take `COc1cc2c(-c3ccc4c(c3)OCO4)c3c(cc2cc1O)COC3=O` [daurinol]: the “formation of open circular and linear DNA from topoisomerase-DNA cleavable intermediate” value in [13] was “did not induce the formation of open circular and linear DNA”.

Regarding `COc1cc([C@@H]2c3cc4c(cc3[C@@H](O[C@@H]3O[C@@H]5CO[C@@H](C)O[C@H]5[C@H](O)[C@H]3O)[C@H]3COC(=O)[C@H]23)OCO4)cc(OC)c1O` [etoposide], the “caspase-3 activation in HT-29 cells” value in [3] is given as “did not induce caspase-3 activation”. The “cytotoxicity against HT-29 human colon cancer cells (in words)” value in data set [7] is “inactive”. The “HT-29 cell apoptosis induction” value in data set [14] was “induced HT-29 human colon cancer cell apoptosis”.

As for `COc1cc2c(OC)c3c(c(-c4ccc5c(c4)OCO5)c2cc1OC)C(=O)OC3` [justicidin A], in data set [11], the “IC50 toward several human cancer cell lines” value was 0.002 to 0.007 µg/mL and the “cytotoxicity (in words)” value was “highly cytotoxic”.

Consider `CC(=O)O[C@H]1C(=O)[C@@]2(C)[C@H]([C@H](OC(=O)c3ccccc3)[C@]3(O)C[C@H](OC(=O)[C@H](O)[C@@H](NC(=O)c4ccccc4)c4ccccc4)C(C)=C1C3(C)C)[C@]1(OC(C)=O)CO[C@@H]1C[C@@H]2O` [paclitaxel], for which the IC50 in data set [7] (Homo sapiens, HT-29, read-out: IC50 values toward the HT-29 cells) was determined as 1 nM.

For the compound Cleistanthoside A tetraacetate, the “IG50 values, cytotoxicity” value in [15] was “in the nanomolar range”.

The record behind these values is PMC4073661 (Journal of Natural Products, 2014).
